In brackets after ≈: the same amount, converted by molar mass. Activity calls are given as the source filed them. The calls are words filed in the database; no cut-off is given here.
Assays:
Assay type in all cases: functional
Pseudomonas aeruginosa [1] = assay: Antibacterial activity against Pseudomonas aeruginosa at 50 ug/ml after 18 hrs by cup plate method; conditions: for zone of inhibition at 50 µg/mL: read-out: DIZ
In short: (§1)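 Agar well diffusion on Mueller-Hinton agar. Inoculum was adjusted to a 0.5 McFarland standard (about […] × 10⁸ CFU/mL) and swabbed over the plate three times, rotating about 60° each time, then the rim was swabbed. Compounds in DMSO went into duplicate 6 mm wells. Plates were incubated at 37 °C for 18 h and inhibition zone diameter read to the nearest mm. DMSO negative control; streptomycin and ciprofloxacin positive controls.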

[2] = tested on: Staphylococcus epidermidis; assay: Antibacterial activity against Staphylococcus epidermidis at 50 ug/ml after 18 hrs by cup plate method; conditions: for zone of inhibition at 50 µg/mL: read-out: DIZ; in short: as §1
Candida albicans [3] = assay: Antifungal activity against Candida albicans MTCC 227 at 50 ug/ml after 48 hrs by cup plate method
In short: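 Agar well (cup plate) diffusion on potato dextrose agar 39 g/L. Compounds dissolved in DMSO and loaded into 6 mm wells. Incubated at 28 ± 2 °C for 48 h. Inhibition zone diameter measured to the nearest millimetre, three replicates per treatment. DMSO solvent as negative control, amphotericin B as positive control.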

Staphylococcus aureus [4] = assay: Antibacterial activity against Staphylococcus aureus at 50 ug/ml after 18 hrs by cup plate method; conditions: for zone of inhibition at 50 µg/mL: read-out: DIZ; in short: as §1
Klebsiella pneumoniae [5] = assay: Antibacterial activity against Klebsiella pneumoniae at 50 ug/ml after 18 hrs by cup plate method; in short: as §1
Bacillus subtilis [6] = assay: Antibacterial activity against Bacillus subtilis at 50 ug/ml after 18 hrs by cup plate method; in short: as §1
Escherichia coli [7] = assay: Antibacterial activity against Escherichia coli at 50 ug/ml after 18 hrs by cup plate method; conditions: for zone of inhibition at 50 µg/mL: read-out: DIZ; in short: as §1
[8] = tested on: Mycobacterium tuberculosis; assay: Antimycobacterial activity against Mycobacterium tuberculosis H37Rv after 3 to 4 weeks by broth microdilution assay
In short: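 MIC by broth microdilution on compounds active in a single-concentration primary screen. Plates incubated 3–4 weeks at 37 °C in a CO₂ incubator. Wells read visually for absence of growth turbidity.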

Klebsiella pneumoniae [9] = assay: Antibacterial activity against Klebsiella pneumoniae at 100 ug/ml after 18 hrs by cup plate method; conditions: for zone of inhibition at 100 µg/mL: read-out: DIZ; in short: as §1
Staphylococcus aureus [10] = assay: Antibacterial activity against Staphylococcus aureus at 100 ug/ml after 18 hrs by cup plate method; conditions: for zone of inhibition at 100 µg/mL: read-out: DIZ; in short: as §1
Pseudomonas aeruginosa [11] = assay: Antibacterial activity against Pseudomonas aeruginosa at 100 ug/ml after 18 hrs by cup plate method; conditions: for zone of inhibition at 100 µg/mL: read-out: DIZ; in short: as §1
Escherichia coli [12] = assay: Antibacterial activity against Escherichia coli at 100 ug/ml after 18 hrs by cup plate method; conditions: for zone of inhibition at 100 µg/mL: read-out: DIZ; in short: as §1
Bacillus subtilis [13] = assay: Antibacterial activity against Bacillus subtilis at 100 ug/ml after 18 hrs by cup plate method; conditions: for zone of inhibition at 100 µg/mL: read-out: DIZ; in short: as §1
[14] = tested on: Staphylococcus epidermidis; assay: Antibacterial activity against Staphylococcus epidermidis at 100 ug/ml after 18 hrs by cup plate method; conditions: for zone of inhibition at 100 µg/mL: read-out: DIZ; in short: as §1
Candida albicans [15] = assay: Antifungal activity against Candida albicans MTCC 227 at 100 ug/ml after 48 hrs by cup plate method; conditions: MTCC 227, 48 h, read-out: IZ
In short: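 Agar well (cup plate) diffusion on potato dextrose agar 39 g/L, with compounds dissolved in DMSO. Plates were incubated at 28 ± 2 °C for 48 h and inhibition zones measured to the nearest mm. Three replicates per treatment. Amphotericin B positive control; solvent control included.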

Compound	zone of inhibition at 50 µg/mL (Pseudomonas aeruginosa [1])	zone of inhibition at 50 µg/mL [2]	inhibition zone (IZ) (Candida albicans [3])	zone of inhibition at 50 µg/mL (Staphylococcus aureus [4])	zone of inhibition at 50 µg/mL (Escherichia coli [7])	MIC [8]	zone of inhibition at 100 µg/mL (Klebsiella pneumoniae [9])	zone of inhibition at 100 µg/mL (Staphylococcus aureus [10])	diameter of the inhibition zone (DIZ) (Staphylococcus aureus [4])	zone of inhibition at 100 µg/mL (Pseudomonas aeruginosa [11])	diameter of the inhibition zone (DIZ) (Klebsiella pneumoniae [5])	zone of inhibition at 100 µg/mL (Escherichia coli [12])	diameter of the inhibition zone (DIZ) (Bacillus subtilis [6])	zone of inhibition at 100 µg/mL (Bacillus subtilis [13])	zone of inhibition at 100 µg/mL [14]	zone of inhibition at 100 µg/mL (Candida albicans [15])	diameter of the inhibition zone (DIZ) (Pseudomonas aeruginosa [1])	diameter of the inhibition zone (DIZ) (Escherichia coli [7])	also measured
CN[C@@H]1[C@H](O[C@H]2[C@H](O[C@H]3[C@H](O)[C@@H](O)[C@H](N=C(N)N)[C@@H](O)[C@@H]3N=C(N)N)O[C@@H](C)[C@]2(O)C=O)O[C@@H](CO)[C@H](O)[C@H]1O [STREPTOMYCIN]	29 mm	18 mm	inactive	22 mm	21 mm														zone of inhibition at 50 µg/mL (Klebsiella pneumoniae [5]; read-out: DIZ): 22 mm; zone of inhibition at 50 µg/mL (Bacillus subtilis [6]; read-out: DIZ): 17 mm
O=C(c1ccc([N+](=O)[O-])o1)N1CCN(C2=NS(=O)(=O)c3ccccc3N2c2ccccc2)CC1	10 mm	10 mm			10 mm	> 16 mg/L	11 mm	15 mm	inactive	16 mm	inactive	20 mm	inactive	19 mm	17 mm	17 mm			zone of inhibition at 50 µg/mL (Candida albicans [3]; MTCC 227, 48 h, read-out: IZ): 10 mm
CN1C(N2CCN(Cc3ccc([N+](=O)[O-])s3)CC2)=NS(=O)(=O)c2ccccc21		14 mm	inactive	10 mm		> 16 mg/L	12 mm	12 mm		13 mm	inactive	16 mm	inactive	18 mm	16 mm	17 mm	inactive	inactive	
CCN1C(N2CCN(C(=O)c3ccc([N+](=O)[O-])o3)CC2)=NS(=O)(=O)c2ccccc21			inactive			> 16 mg/L			inactive		inactive		inactive			10 mm	inactive	inactive	diameter of the inhibition zone (DIZ) (Klebsiella pneumoniae [9]): inactive; diameter of the inhibition zone (DIZ) [2]: inactive; diameter of the inhibition zone (DIZ) (Staphylococcus aureus [10]): inactive; diameter of the inhibition zone (DIZ) (Pseudomonas aeruginosa [11]): inactive; diameter of the inhibition zone (DIZ) (Escherichia coli [12]): inactive; diameter of the inhibition zone (DIZ) (Bacillus subtilis [13]): inactive; diameter of the inhibition zone (DIZ) [14]: inactive
O=[N+]([O-])c1ccc(CN2CCN(C3=NS(=O)(=O)c4ccccc4N3c3ccccc3)CC2)o1	10 mm	15 mm	inactive	14 mm	14 mm	2 mg/L (≈ 4.28 µM)	15 mm	15 mm		15 mm	inactive	20 mm	inactive	19 mm	20 mm	11 mm			

Source: ChEMBL document CHEMBL1250501, “Anti-tubercular agents. Part 5: synthesis and biological evaluation of benzothiadiazine 1,1-dioxide based congeners” (Eur J Med Chem, 2010)
